From PubChem
Efflux pump mplx: inhibitors of Candida antifungal efflux pumps expressed in yeast; S. cerevisiae Candida pump triplex, Nile Red efflux; inhibition, % at 10 µM; 330,000 tested, 0.44% active;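 active = plate passing quality check with inhibition over a set limit, or well fluorescence over plate mean plus 4 SD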;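 note: Nile Red retained in pooled yeast measured as flow cytometry median fluorescence; higher means more Nile Red kept so more efflux inhibition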
MEKK2 mut-MEK5: signal of MEK5 binding to mutant human MEKK2 PB1 domain. bead flow cytometry, Alexa488-MEK5 binding to MEKK2 mutant. percent response, % at 10 µM. 290,000 tested, 0.35% active; in the data active = percent response above about 24%, passing the limit was not always enough
ABCB1 block: blocks JC-1 efflux by human ABCB1 transporter. P08183. CCRF-Adr cells, flow cytometry. inhibition, % at 6.6 µM. 190,000 tested, 0.067% active. AID 1326; in the data active = inhibition above about 40%;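 note: higher value means more JC-1 retained so stronger ABCB1 efflux block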
MEKK3 PB1 HTS: raises or lowers MEK5 binding to the human MEKK3 PB1 domain. bead-based flow cytometry, Alexa488-MEK5 binding to MEKK3; actives lie on both sides; 0 = blocked by unlabeled MEK5, 100 = vehicle. binding response (% of control), % at 10 µM. 290,000 tested, 1.4% active. AID 1529;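 active = binding response more than 3 SD above or below the average of its plate-row segment, actives on both sides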;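 note: Alexa488 bead fluorescence after subtracting the streptavidin-only scavenger bead signal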
Target sequence (Q99759 whole entry, looked up, the tested form may be a part): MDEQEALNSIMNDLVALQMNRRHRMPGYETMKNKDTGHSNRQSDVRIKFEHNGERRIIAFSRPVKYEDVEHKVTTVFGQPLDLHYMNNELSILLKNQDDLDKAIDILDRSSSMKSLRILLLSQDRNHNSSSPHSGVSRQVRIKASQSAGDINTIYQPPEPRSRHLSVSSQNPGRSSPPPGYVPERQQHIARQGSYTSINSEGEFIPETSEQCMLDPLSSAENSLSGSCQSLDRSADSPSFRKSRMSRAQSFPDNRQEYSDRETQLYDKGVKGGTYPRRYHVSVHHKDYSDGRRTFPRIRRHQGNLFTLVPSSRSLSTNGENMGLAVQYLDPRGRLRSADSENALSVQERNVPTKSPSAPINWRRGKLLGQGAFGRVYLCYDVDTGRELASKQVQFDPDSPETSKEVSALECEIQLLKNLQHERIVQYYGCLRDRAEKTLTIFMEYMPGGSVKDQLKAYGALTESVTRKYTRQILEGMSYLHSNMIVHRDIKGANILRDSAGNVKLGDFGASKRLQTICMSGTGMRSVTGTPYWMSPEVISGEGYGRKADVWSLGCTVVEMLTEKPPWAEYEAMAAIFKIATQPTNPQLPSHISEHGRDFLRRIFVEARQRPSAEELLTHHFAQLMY
MEKK2wt PB1 HTS: raises or lowers MEK5 binding to wildtype human MEKK2 PB1 domain; 290,000 tested, 1.1% active; bead flow cytometry, Alexa488-MEK5 binding to MEKK2 WT; actives lie on both sides; AID 1531; binding response (% of control), % at 10 µM; Q9Y2U5; in the data active = binding response below about 67% or above about 130%
ABCG2 inh: inhibitors of human ABCG2 transporter, ABCB1 counter-screen. Q9UNQ0. IgMXP3 cells, JC-1 efflux, flow cytometry. inhibition, % at 6.6 µM. 190,000 tested, 0.1% active. AID 1325;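 active = inhibition above 80%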
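Incubation: cells with compound and JC-1, 10 min at 25 °C, rotating, no wash / Test system: IgMXP3 (ABCG2) plus far-red-tagged CCRF-Adr (ABCB1) cells / Compound dosing: one concentration, 6.6 µM final / Also added: JC-1 fluorescent substrate / Evaluation: efflux inhibition in percent versus controls / Detection: flow cytometry, 530 nm JC-1 signal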
MEKK2wt confirm: raises or lowers MEK5 binding to wildtype human MEKK2, retest; shares compounds with MEKK3 PB1 HTS; bead flow cytometry, Alexa488-MEK5 binding to MEKK2 WT; actives lie on both sides; binding response (% of control), % at 10 µM; 5,900 tested, 2.4% active; AID 1892; in the data active = binding response below about 16% or above about 210%; inactive = in between
MEKK2mut confirm: signal of MEK5 binding to mutant human MEKK2, retest | 5,900 tested, 2% active | bead flow cytometry, Alexa488-MEK5 binding to MEKK2 mutant | shares compounds with MEKK3 PB1 HTS | percent response, % at 10 µM; in the data active = percent response mostly above about 71%, no sharp cut-off; inactive = mostly below about 38%;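 note: higher means compound restores mutant binding toward wildtype level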
MEKK3 confirm: confirmation of inhibitors of MEK5 binding to human MEKK3. shares compounds with MEKK3 PB1 HTS. bead flow cytometry, Alexa488-MEK5 binding to MEKK3; hits give low values. binding response (% of control), % at 10 µM. 5,900 tested, 1.8% active;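 active = binding response below 72% of control, or above a set upper limit, though filed actives all read lower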;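 note: lower values mean stronger disruption of MEK5 binding to MEKK3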
A number is an active result; [ ] = another dose, or the depositor's remark. Only some compounds are listed: those with a hit (about 2.5% of all), similar ones and a draw of the others.

`Cc1ccc2nc(N(CCCN(C)C)C(=O)c3sc4ccccc4c3Cl)sc2c1` gave Efflux pump mplx inactive, MEKK2 mut-MEK5 inactive, ABCB1 block inactive, MEKK3 PB1 HTS 133.0, MEKK2wt PB1 HTS 155.0, ABCG2 inh inactive, MEKK2wt confirm inactive, MEKK2mut confirm inactive and MEKK3 confirm inactive.
For Fc1ccccc1OCC1CCCN(Cc2nc(CC3CC3)no2)C1 (centres undefined) the results were Efflux pump mplx inactive, MEKK2 mut-MEK5 inactive, ABCB1 block inactive, MEKK3 PB1 HTS inactive, MEKK2wt PB1 HTS inactive and ABCG2 inh inactive.
`CC12CC3(C)CC(C)(C1)CC(C(=O)Nc1nn[nH]n1)(C2)C3` gave Efflux pump mplx inactive, MEKK2 mut-MEK5 inactive, ABCB1 block inactive, MEKK3 PB1 HTS 81.0[inhibitor], MEKK2wt PB1 HTS inactive, ABCG2 inh inactive, MEKK2wt confirm inactive, MEKK2mut confirm inactive and MEKK3 confirm inactive.
CCc1ccccc1NC(=O)CSc1nc2n[nH]c(C)c2c(=N)n1-c1ccc(OC)cc1 was read as MEKK2 mut-MEK5 inactive, ABCB1 block inactive, MEKK3 PB1 HTS inactive, MEKK2wt PB1 HTS inactive and ABCG2 inh inactive.
For Cc1sc2ncnc(N3CCC(C(=O)Nc4ccc(OC(F)F)c(Cl)c4)CC3)c2c1C the results were Efflux pump mplx inactive.
For COc1ccc2nc(SCc3cccc(C)c3)nc(C)c2c1 the results were Efflux pump mplx inactive, MEKK2 mut-MEK5 inactive, ABCB1 block inactive, MEKK3 PB1 HTS inactive, MEKK2wt PB1 HTS inactive and ABCG2 inh inactive.
`Cc1ccc(OC(=O)c2cccnc2)cc1` gave Efflux pump mplx inactive, MEKK2 mut-MEK5 inactive, ABCB1 block inactive, MEKK3 PB1 HTS 57[inhibitor], MEKK2wt PB1 HTS 56[inhibitor], ABCG2 inh inactive, MEKK2wt confirm inactive, MEKK2mut confirm inactive and MEKK3 confirm inactive.
Screening CCCn1nc(C(=O)N(C)CC(=O)Nc2ccc(OCC)c(OCC)c2)c2ccccc2c1=O returned Efflux pump mplx inactive.
For COc1cccc(OCC(O)CN2CCC(CN3C(=O)c4cccc5cccc(c45)C3=O)CC2)c1 (centres undefined) the results were Efflux pump mplx inactive, MEKK2 mut-MEK5 inactive, ABCB1 block inactive, MEKK3 PB1 HTS inactive, MEKK2wt PB1 HTS 156.0, ABCG2 inh inactive, MEKK2wt confirm inactive, MEKK2mut confirm inactive and MEKK3 confirm inactive.
`CN1CCN(c2ccc(Cl)cc2NC(=O)c2ccc(S(=O)(=O)N(C)C)cc2)CC1` gave Efflux pump mplx inactive, MEKK2 mut-MEK5 inactive, ABCB1 block inactive, MEKK3 PB1 HTS inactive, MEKK2wt PB1 HTS 136, ABCG2 inh inactive, MEKK2wt confirm inactive, MEKK2mut confirm inactive and MEKK3 confirm inactive.
For COC(=O)c1ccccc1-c1ccc(/C=N/Nc2nc(N3CCCC3)nc(N3CCCC3)n2)o1 the results were Efflux pump mplx inactive, MEKK2 mut-MEK5 inactive, MEKK3 PB1 HTS inactive and MEKK2wt PB1 HTS inactive.
Screening Cc1ccc(C(=O)OC(C(=O)O)C(OC(=O)c2ccc(C)cc2)C(=O)O)cc1 (centres undefined) returned Efflux pump mplx inactive.
CCOC(=O)c1c(C)[nH]c(=S)c(C#N)c1-c1ccc(OC)cc1 was read as Efflux pump mplx inactive, MEKK2 mut-MEK5 inactive, ABCB1 block inactive, MEKK3 PB1 HTS 122, MEKK2wt PB1 HTS inactive, ABCG2 inh inactive, MEKK2wt confirm inactive, MEKK2mut confirm inactive and MEKK3 confirm inactive.
For Cc1ccc(NC(=O)CCNC(=O)c2ccc(Br)cc2)nc1 the results were Efflux pump mplx inactive, MEKK2 mut-MEK5 inactive, MEKK3 PB1 HTS inactive and MEKK2wt PB1 HTS inactive.
`Cn1nc(C(F)(F)F)c(-c2ccc(Br)cc2)c1NC(=O)Nc1ccc(F)cc1F` gave Efflux pump mplx inactive, MEKK2 mut-MEK5 inactive, MEKK3 PB1 HTS 133.0, MEKK2wt PB1 HTS 138.0, MEKK2wt confirm inactive, MEKK2mut confirm inactive and MEKK3 confirm inactive.
Screening CCCCn1c(N)c(N(CC)C(=O)c2cc3c(s2)CCCCC3)c(=O)[nH]c1=O returned Efflux pump mplx inactive.
Screening COc1ccc(-c2coc3cc(O)cc(O)c3c2=O)cc1OC returned Efflux pump mplx inactive, MEKK2 mut-MEK5 inactive, MEKK3 PB1 HTS 132, MEKK2wt PB1 HTS inactive, MEKK2wt confirm inactive, MEKK2mut confirm inactive and MEKK3 confirm inactive.
Screening CCOC(=O)Cc1csc(NC(=O)c2sc3nc4c(C)cc(C)cc4cc3c2N)n1 returned Efflux pump mplx inactive, MEKK2 mut-MEK5 inactive, ABCB1 block inactive, MEKK3 PB1 HTS inactive, MEKK2wt PB1 HTS inactive and ABCG2 inh inactive.
O=C(c1ccc(Cl)nc1)N1CCN(S(=O)(=O)c2ccc(Cl)cc2)CC1 was read as Efflux pump mplx inactive, MEKK2 mut-MEK5 inactive, ABCB1 block inactive, MEKK3 PB1 HTS inactive, MEKK2wt PB1 HTS inactive and ABCG2 inh inactive.
For CCN1/C(=C/c2ccc3cc(C)ccc3[n+]2CC)Sc2cc(C)c(C)cc21 the results were MEKK2 mut-MEK5 inactive, ABCB1 block inactive, MEKK3 PB1 HTS 44[inhibitor], MEKK2wt PB1 HTS 37, ABCG2 inh inactive, MEKK2wt confirm inactive, MEKK2mut confirm inactive and MEKK3 confirm 58.
CCc1cc2cc(C)cc(C)c2[nH]c1=S was read as Efflux pump mplx inactive, MEKK2 mut-MEK5 inactive, ABCB1 block inactive, MEKK3 PB1 HTS inactive, MEKK2wt PB1 HTS inactive and ABCG2 inh inactive.
`CCN(CCCNC(=O)c1cc2c(-c3cccc(OC)c3)nn(C)c2s1)Cc1ccccc1` gave Efflux pump mplx inactive, MEKK2 mut-MEK5 31, MEKK3 PB1 HTS inactive, MEKK2wt PB1 HTS 149, MEKK2wt confirm inactive, MEKK2mut confirm inactive and MEKK3 confirm inactive.
Screening CCc1cccc2c(C(=O)COC(=O)c3cccc(S(=O)(=O)N(C)C4CCCCC4)c3)c[nH]c12 returned Efflux pump mplx inactive, MEKK2 mut-MEK5 inactive, ABCB1 block inactive, MEKK3 PB1 HTS 132.0, MEKK2wt PB1 HTS inactive, ABCG2 inh inactive, MEKK2wt confirm inactive, MEKK2mut confirm inactive and MEKK3 confirm inactive.
`CCOc1ccc(C(=O)Nc2sc3c(c2C(=O)OC)CC(C)(C)NC3(C)C)cc1` gave Efflux pump mplx inactive, MEKK2 mut-MEK5 inactive, ABCB1 block inactive, MEKK3 PB1 HTS inactive, MEKK2wt PB1 HTS 152.0, ABCG2 inh inactive, MEKK2wt confirm inactive, MEKK2mut confirm inactive and MEKK3 confirm inactive.
